Experimental data: ChEMBL document CHEMBL2346577, “Isolation, structure, and biological activity of Phaeofungin, a cyclic lipodepsipeptide from a Phaeosphaeria sp. Using the Genome-Wide Candida albicans Fitness Test” (J Nat Prod, 2013)
≈ marks a conversion by molar mass, not a printed value. Calls of active or inactive are those of the source. No cut-off for these calls is given here. Numbered stars: 1 amine (or outer) side, 2 acyl side, 3 side chain; on linkers, the order of the positions; unused ones are H or OH. Bridge positions count the residues as written; N and C are the ends. Square brackets hold non-standard residues; d marks the D form. Peptide text beside a SMILES is read from it. * marks the point of attachment. ξ: configuration not given here. X2 = CCCCCCCCCCCCC(C)C(CC(=O)[*:1])O[*:2]; X1 = CCCCCCCCCCCCC(C)(O)C(O)CC(=O)*; ξhSer = NC(CCO)C(=O)O

Key:
[1] = tested on: Candida albicans; assay: Induction of ATP release from cytoplasm of Candida albicans isolate 2323 at >MIC by Promega Bactiter Glo assay; format: functional, organism-based
How it was run: (§1)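 ATP leaking from fungal cells exposed to compound was measured by BacTiter Glo luminescence per manufacturer's instructions, in parallel with whole-cell growth inhibition across a concentration series. Release was referenced to basal ATP release in the assay and to total ATP release for each strain.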

[2] = tested on: Candida albicans; assay: Induction of ATP release from cytoplasm of Candida albicans SC5314 at >MIC by Promega Bactiter Glo assay; format: functional, organism-based; how it was run: as §1
[3] = tested on: Candida albicans; assay: Antifungal activity against Candida albicans expressing DIP5 deletion mutant assessed as inhibition of fungal growth; format: functional, organism-based
[4] = tested on: Candida albicans; assay: Induction of ATP release from cytoplasm of Candida albicans isolate 2323 at 0.1 to 25 ug/ml by Promega Bactiter Glo assay; format: functional, organism-based
How it was run: (§2)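 Release of cytoplasmic ATP from whole C. albicans cells (strains 2323 and SC5314) exposed to compound, measured with the BacTiter Glo luminescence kit per manufacturer's instructions. Read alongside whole-cell growth inhibition in the same strains, and compared with basal ATP release and total releasable ATP for each strain.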

[5] = tested on: Candida albicans; assay: Induction of ATP release from cytoplasm of Candida albicans SC5314 at 0.1 to 25 ug/ml by Promega Bactiter Glo assay; format: functional, organism-based; how it was run: as §2
[6] = tested on: Candida albicans; assay: Antifungal activity against Candida albicans expressing CRZ1 deletion mutant assessed as inhibition of fungal growth; format: functional, organism-based
[7] = tested on: Candida albicans; assay: Antifungal activity against Candida albicans expressing CMD1 deletion mutant assessed as inhibition of fungal growth; format: functional, organism-based
[8] = tested on: Nakaseomyces glabratus; assay: Antifungal activity against Candida glabrata MY1381 assessed as inhibition of fungal growth after 24 hrs; format: functional; settings: MY1381, 24 h
How it was run: (§3)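 Broth dilution against each fungal strain. Inoculum 10^5 CFU/mL, compound in 2-fold serial dilution in growth medium at 37 °C. MIC is the lowest concentration inhibiting visible growth; MIC80 (prominent inhibition, MEC for Aspergillus) also read. Incubation 24 h, except 48 h for A. fumigatus.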

[9] = tested on: Pichia kudriavzevii; assay: Antifungal activity against Candida krusei ATCC 6258 assessed as inhibition of fungal growth after 24 hrs; format: functional; settings: ATCC 6258, 24 h; how it was run: as §3
[10] = tested on: Candida tropicalis; assay: Antifungal activity against Candida tropicalis MY1012 assessed as inhibition of fungal growth after 24 hrs; format: functional; settings: MY1012, 24 h; how it was run: as §3
[11] = tested on: Candida albicans; assay: Antifungal activity against Candida albicans MY1055 assessed as inhibition of fungal growth after 24 hrs in presence of 50% mouse serum; format: functional; settings: MY1055, 24 h
[12] = tested on: Candida albicans; assay: Antifungal activity against Candida albicans MY1055 assessed as inhibition of fungal growth after 24 hrs; format: functional; settings: MY1055, 24 h; how it was run: as §3
[13] = tested on: Staphylococcus aureus; assay: Antimicrobial activity against Staphylococcus aureus MB2865 assessed as inhibition of microbial growth after 24 hrs; format: functional; settings: MB2865, 24 h
[14] = tested on: Clavispora lusitaniae; assay: Antifungal activity against Candida lusitaniae MY1396 assessed as inhibition of fungal growth after 24 hrs; format: functional; settings: MY1396, 24 h
How it was run: (§4)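 Whole-cell growth assay with incubation of 24 h for most strains, 48 h for A. fumigatus and 96 h for T. mentagrophytes. MIC is the lowest concentration inhibiting visible growth. MIC80 is prominent growth inhibition, also called MEC for Aspergillus.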

[15] = tested on: Trichophyton mentagrophytes; assay: Antifungal activity against Trichophyton mentagrophytes MF7004 assessed as inhibition of fungal growth after 96 hrs; format: functional; settings: MF7004, 96 h; how it was run: as §4
[16] = tested on: Aspergillus fumigatus; assay: Antifungal activity against Aspergillus fumigatus MF5668 assessed as inhibition of fungal growth after 48 hrs in presence of 50% human serum; format: functional; settings: MF5668, 48 h; how it was run: as §4
[17] = tested on: Candida parapsilosis; assay: Antifungal activity against Candida parapsilosis ATCC 22019 assessed as inhibition of fungal growth after 24 hrs; format: functional; settings: Lodderomyces parapsilosis, ATCC 22019, 24 h; how it was run: as §3
[18] = tested on: Aspergillus fumigatus; assay: Antifungal activity against Aspergillus fumigatus MF5668 assessed as inhibition of fungal growth after 48 hrs; format: functional; settings: MF5668, 48 h; how it was run: as §3
[19] = tested on: Mus musculus; assay: Toxicity in DBA/2N mouse assessed as induction of lethality at 6.25 mg/kg, ip; format: organism-based; set-up: dose 6.25 mg/kg, route intraperitoneal; settings: in vivo
[20] = tested on: Candida albicans; assay: Induction of ATP release from cytoplasm of Candida albicans SC5314 at 0.2 to 50 ug/ml by Promega Bactiter Glo assay; format: functional, organism-based; how it was run: as §2
[21] = tested on: Candida albicans; assay: Antifungal activity against Candida albicans expressing AUR+/- gene assessed as inhibition of fungal growth; format: functional, organism-based
[22] = tested on: Candida albicans; assay: Induction of ATP release from cytoplasm of Candida albicans isolate 2323 at 0.2 to 50 ug/ml by Promega Bactiter Glo assay; format: functional, organism-based; how it was run: as §2
[23] = tested on: Mus musculus; assay: Toxicity in DBA/2N mouse assessed as induction of lethality at >12.5 mg/kg, ip; format: organism-based; settings: in vivo
[24] = tested on: Candida albicans; assay: Antifungal activity against Candida albicans expressing RTA1+/- gene assessed as inhibition of fungal growth; format: functional, organism-based

| Structure (SMILES) | Activity [1] | Activity [2] | growth inhibition (GI) [3] | growth inhibition (GI) [6] | growth inhibition (GI) [7] | MIC [8] [µg/mL] | MIC [9] [µg/mL] | MIC [10] [µg/mL] | MIC [11] [µg/mL] | MIC [12] [µg/mL] | MIC [13] [µg/mL] | MIC [14] [µg/mL] | MIC [15] [µg/mL] | MIC [16] [µg/mL] | MIC [17] [µg/mL] | MIC [18] [µg/mL] | further results |
| --- | --- | --- | --- | --- | --- | --- | --- | --- | --- | --- | --- | --- | --- | --- | --- | --- | --- |
| C[C@@H]1[C@H](O)[C@@H](C)/C=C/C=C/C=C/C=C/C=C/C=C/C=C/[C@H](O[C@@H]2O[C@H](C)[C@@H](O)[C@H](N)[C@@H]2O)C[C@@H]2O[C@](O)(C[C@@H](O)C[C@@H](O)[C@H](O)CC[C@@H](O)C[C@@H](O)CC(=O)O[C@H]1C)C[C@H](O)[C@H]2C(=O)O | inactive | inactive | – | – | – | – | – | – | – | – | – | – | – | – | – | – | – |
| CCCCCCCCCCCCC(C)C1CC(=O)N[C@@H](C)C(=O)NC(CCO)C(=O)N[C@@H](CCC(=O)O)C(=O)NCC(=O)N[C@@H](CO)C(=O)N[C@H](CC(N)=O)C(=O)N[C@H]([C@H](C)O)C(=O)NC(CCO)C(=O)O1 (some centres undefined) (A[ξhSer]EGS[dN][dT][ξhSer]; linker N-C via X2) | – | – | inactive | Active | Active | – | – | – | – | – | – | – | – | – | – | – | Activity [4]: inactive; Activity [5]: inactive |
| CCCCCCCCCCCCC(C)(O)C(O)CC(=O)N[C@@H](CO)C(=O)N[C@@H](C)C(=O)N[C@@H](CC(=O)O)C(=O)N[C@@H](C)C(=O)N[C@@H](CO)C(=O)N[C@@H](CO)C(=O)N[C@H](C(=O)O)[C@@H](C)O (some centres undefined) (X1-SADASST-OH) | – | – | – | – | – | > 32 | > 32 | > 32 | > 32 | > 32 | > 32 | > 32 | > 32 | > 32 | > 32 | > 32 | – |
| CC[C@H](C)C[C@H](C)CCCCCCCCC(=O)N[C@H]1C[C@@H](O)[C@@H](NCCN)NC(=O)[C@@H]2[C@@H](O)CCN2C(=O)[C@H]([C@H](O)CCN)NC(=O)[C@H]([C@H](O)[C@@H](O)c2ccc(O)cc2)NC(=O)[C@@H]2C[C@@H](O)CN2C(=O)[C@H]([C@@H](C)O)NC1=O [CASPOFUNGIN] | Active | Active | – | – | – | 0.25 (≈ 0.229 µM) | 1 (≈ 0.915 µM) | – | 0.25 | 0.5 (≈ 0.457 µM) | > 32 | < 0.03 | 32 (≈ 29.3 µM) | 32 | 0.5 (≈ 0.457 µM) | 32 (≈ 29.3 µM) | – |
| CCCCCCCCCCCC(C)(O)C1CC(=O)N[C@@H](CO)C(=O)N[C@H](C)C(=O)N[C@H](CC(=O)O)C(=O)N[C@@H](C)C(=O)N[C@H](CO)C(=O)N[C@H](CO)C(=O)N[C@H]([C@@H](C)O)C(=O)O1 (some centres undefined) [PHAEOFUNGIN] | – | – | inactive | inactive | inactive | > 32 | > 32 | > 32 | > 32 | 32 (≈ 36 µM) | > 32 | 32 (≈ 36 µM) | 4 (≈ 4.49 µM) | > 32 | > 32 | 16 (≈ 18 µM) | Activity [19]: Non-toxic; Activity [20]: Active; MIC80 [9]: 32 µg/mL (≈ 36 µM); growth inhibition (GI) [21]: Active; MIC80 [12]: 16 µg/mL (≈ 18 µM); MIC80 [17]: 32 µg/mL (≈ 36 µM); Activity [22]: Active; Activity [23]: Dose-dependent effect; minimal effective concentration ([18]; read-out: MEC): 8 µg/mL; growth inhibition (GI) [24]: Active |
